Test results taken from paper PMC12034291 (International Journal of Nanomedicine, 2025).
Values after ≈ are worked out from the molar mass of the structure shown. “Also recorded” adds a separate entry of the source.

Experiments:
[1] = test system: U87 cells; experiment: CCK-8 cytotoxicity assay, U87 cells; assay type: cell-based, human
How it was run: (§1)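 CCK-8 viability assay in cells grown in high-glucose DMEM with 10% FBS at 37°C, 5% CO2. Peptide alone was tested at 0, 15, 30, 60 and 120 μg/mL in medium with 10% serum. Blank wells received medium only. Because the test material carries a fluorescent label, parallel wells without CCK-8 gave a D(450) background, which was subtracted. Viability (%) = (experimental − blank)/(control − blank) × 100. Three independent repeats, mean ± SD, t-test/one-way ANOVA.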

[2] = UV-visible spectrophotometry of TMVP1 coupling rate; assay type: physicochemical; conditions: FAM-labeled TMVP1
How it was run: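 Coupling efficiency of the FAM-labelled peptide to liposomes was measured by UV-visible absorbance at 456 nm, before and after coupling. Coupling rate = (absorbance decrease)/(absorbance before coupling) × 100%. Liposome-bound peptide concentration was estimated from this rate.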

[3] = test system: FLT4 protein; experiment: Surface plasmon resonance; assay type: binding; conditions: TMVP1 10 mg/mL; FLT4 protein 0.6 mg/mL on CM5 chip
How it was run: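 SPR on a […]. Recombinant FLT4 protein (0.6 mg/mL) was coupled directly to a CM5 chip as the solid phase. The peptide (10 mg/mL) was run as analyte in the mobile phase. The maximum binding response within 150 s was recorded in RU, where 1 RU = 1 pg/mm² surface change.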

[4] = after combining with nanoprobes; cited from earlier work
[5] = test system: FLT4; conditions: cited from earlier work
[6] = cited from earlier work
[7] = test system: FLT4 protein (U87 and U373 cells); experiment: Fluorescent peptide in vitro binding / colocalization with FLT4; assay type: cell-based, human; conditions: FAM-labeled TMVP1; confocal, green and red light brightness 110
[8] = test system: HEB cells; experiment: CCK-8 cytotoxicity assay, HEB cells; assay type: cell-based, human; conditions: TMVP1 0, 15, 30, 60, 120 μg/mL, P>0.05
How it was run: as §1

Compound	IC50 ([1]; Homo sapiens, U-87 MG, read-out: IC50 (cytotoxicity)) [µg/mL]	absorbance after coupling TMVP1 ([2]; 456 nm)	absorbance before coupling TMVP1 ([2]; 456 nm)	TMVP1 coupling rate ([2]; absorbance at 456 nm, (absorbance decrease before and after coupling)/(absorbance before coupling) × 100%) [%]	TMVP1 concentration (from coupling rate) ([2]; estimated from coupling rate)	binding affinity to FLT4 (in words) [3]	biocompatibility and in vivo stability [4]	binding speed to FLT4 versus traditional monoclonal antibodies [5]	immunogenicity versus traditional monoclonal antibodies [6]	fluorescence intensity, U87 versus U373 cell line [7]	cytotoxicity of peptide alone towards U87 cells ([1]; CCK-8, U87 cells, TMVP1 0, 15, 30, 60, 120 μg/mL, P>0.05)	biological toxicity of peptide alone to HEB cells [8]
Cn1nnc2c(C(N)=O)ncn2c1=O [TMZ, Temozolomide, reference compound]	48.4 (≈ 249 µM)	–	–	–	–	–	–	–	–	–	–	–
LARGR [TMVP1]	–	0.069	0.296	76.68	around 0.153 mg/mL	strong binding affinity	good biocompatibility and in vivo stability	faster binding speed	lower immunogenicity than traditional monoclonal antibodies	the fluorescence intensity in the U87 cell line was higher than in the U373 cell line	did not show significant cytotoxicity towards U87 cells; also recorded: no significant biological toxicity	no significant biological toxicity
